Results of several laboratories.
Protocols differ between the studies behind these lines.
Target: Serine/threonine-protein kinase NIM1 (NIM1K, Homo sapiens, UniProt Q8IY84)

SMILES	observed	action	technique	tested at	measurement	result
Cc1ccc(NC(=O)c2ccc(C)c(C(F)(F)F)c2)cc1C#Cc1nn(C2CCC(O)CC2)c2ncnc(N)c12 (centres unmarked)	cell-free assay	–	–	10 µM	remaining signal	131%
Cc1cc(NC(=O)c2cccc3cc(-c4cccc5[nH]nc(N)c45)ccc23)ccc1F	enzyme activity	inhibitor	–	0.1 µM	activity vs control	115%
Cc1c(C(=O)O)cc(-c2ccc(C3CCNCC3)cc2)c2ccc(-c3ccc(C(F)(F)F)cc3)cc12	binding	–	competition with immobilised ligand	1 µM	remaining binding	92%
Nc1ncnc2occ(-c3ccc(NC(=O)Nc4cc(C(F)(F)F)ccc4F)cc3)c12	cell-free assay	inhibitor	–	20 µM	remaining signal	67%
COc1cc(Cl)c(C(=O)N[C@@H](CN[C@H]2CC[C@@H](N)CC2)Cc2ccc(C#N)cc2)cc1-c1ccc(CN[C@H](C)c2ccc(C)cc2)o1	enzyme activity	inhibitor	–	1 µM	remaining activity	98%
CC/C(=N\NC(=O)NCc1cccc(O)c1)c1ccc(O)c(C)c1O	enzyme activity	inhibitor	–	0.1 µM	inhibition	-2.9%
O=C(Nc1cnn(-c2csc(C(=O)NC3COC3)c2)c1)Nc1c(F)cccc1Cl	enzyme activity	inhibitor	–	5 µM	remaining activity	70.7%
COc1cc(-c2cn(C3CCc4ccccc4N(CC(F)(F)F)C3=O)nn2)ccc1-n1ccc(C)n1 (centres unmarked)	cell-free assay	–	competition with immobilised ligand	1 µM	remaining binding	80%
O=C(Nc1cnn(-c2csc(C(=O)NC3COC3)c2)c1)Nc1ccccc1Cl	enzyme activity	inhibitor	–	5 µM	remaining activity	101%
Cc1cnc(NC2CCOCC2)nc1-n1cnc(C(=O)NC(CN)c2cc(F)cc(Cl)c2)c1 (centres unmarked)	enzyme activity	inhibitor	radiometric	1 µM	remaining activity	40%
CN1CC(Oc2cnc(C#N)cc2-c2ccn3nc(NC(=O)C4CC4)cc3c2)C1	enzyme activity	inhibitor	–	1 µM	inhibition	8%
